Assay outcomes deposited in PubChem BioAssay by Johns Hopkins Ion Channel Center.
KCNQ1 pot: human KCNQ1 channel potentiation or activation | P51787 | CHO-K1 KCNQ1, thallium flux FluxOR fluorescence; active compounds read high | B-score at 10 µM | hit rate 0.35% among 310,000;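 active = fluorescence ratio B-score, a plate-corrected score, at least three library SD, with initial intensity B-score within 5 SD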
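assay system = CHO-K1 cells stably expressing KCNQ1 | medium = assay buffer, equal DMSO in all wells | timing = 37 °C overnight plating, 90-min dark dye load, 20-min compound pretreatment | measured by = kinetic FluxOR thallium fluorescence, 10-s 1-Hz baseline, 110-s post-stimulus read | measure = fluorescence change relative to baseline, converted to B score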
KCNQ1 inh: blocks the human KCNQ1 potassium channel; P51787; CHO-K1 KCNQ1, FluxOR thallium flux fluorescence; active compounds read high; B-score at 10 µM; hit rate 1.3% among 310,000;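 active = compounds whose thallium flux B-score, printed positive for inhibition, exceeds three library SD while starting fluorescence stays within three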;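 note: channel opened by potassium depolarization with thallium stimulus after 20 min compound exposure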
KCNK9 block: inhibitors of human KCNK9 two-pore domain potassium channel | B-score at 10 µM | HEK293 KCNK9, FluxOR thallium flux fluorescence; active compounds read low | Q9NPC2 | AID 488922 | hit rate 1.2% among 310,000;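 active = ratio B-score over 3 SD below the library mean, with starting fluorescence within 5 SD of its mean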;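 note: negative B-score means less thallium flux so channel inhibition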
Kir21 block: blocks the mouse Kir2.1 inward-rectifier potassium channel | P35561 | HEK293-Kir2.1, FluxOR thallium flux fluorescence; active compounds read low | B-score at 10 µM | hit rate 0.85% among 310,000;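 active = fluorescence ratio B-score at or below minus 3 SD of library scores, with starting-brightness B-score within 2 SD, cut at about -4.2 in these data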;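 note: channel flux triggered by added potassium and thallium sulfate stimulus; B-score of peak minus minimum fluorescence over baseline after thallium stimulus; more negative B-score means stronger Kir2.1 block with less thallium influx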
hERG rescue: shields human hERG channel from block by proarrhythmic agents. Q12809. hit rate 0.51% among 310,000. CHO-hERG, FluxOR thallium flux, dofetilide IC70 present. activation (rescue from dofetilide block), less the hit threshold, % at 10 µM;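 active = activation above the mean of controls blocked by dofetilide plus 5 SD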;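 note: thallium influx through hERG after potassium depolarization seen as dye fluorescence rise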
KCNK3 block: human KCNK3 channel inhibition, primary screen; O14649; hit rate 0.84% among 340,000; CHO-KCNK3 thallium flux, FluxOR fluorescence; active compounds read low; B-score at 10 µM; AID 602410;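 active = B-score under library mean minus 4 SD, starting fluorescence ratio at most library mean plus 5 SD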;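 note: more negative B-score means stronger inhibition of thallium flux through KCNK3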
Target sequence (O14649 whole entry, looked up): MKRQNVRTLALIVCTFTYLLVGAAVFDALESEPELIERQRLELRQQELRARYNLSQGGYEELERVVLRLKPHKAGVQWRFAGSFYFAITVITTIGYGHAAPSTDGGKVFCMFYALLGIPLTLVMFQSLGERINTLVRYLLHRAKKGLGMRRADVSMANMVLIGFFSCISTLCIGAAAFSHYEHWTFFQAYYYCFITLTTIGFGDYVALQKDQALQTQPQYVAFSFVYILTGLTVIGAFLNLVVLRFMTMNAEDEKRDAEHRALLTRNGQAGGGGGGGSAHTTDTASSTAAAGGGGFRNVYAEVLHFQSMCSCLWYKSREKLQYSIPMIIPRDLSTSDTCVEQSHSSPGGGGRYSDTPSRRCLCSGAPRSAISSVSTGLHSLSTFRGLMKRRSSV
KCNK9 block conf: confirmation of human KCNK9 potassium channel inhibitors | shares compounds with KCNK9 block | HEK293 KCNK9 cells, FluxOR thallium flux fluorescence | inhibition, % at 10 µM | hit rate 43% among 4,900 | AID 492992;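 active = thallium signal inhibited by more than 5 SD of the compound-free buffer control wells, on both duplicate plates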;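 note: 0% = assay buffer control wells without compound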
Kir21 sel: selectivity of KCNK9 modulators against mouse Kir2.1 | shares compounds with KCNK9 block | Kir2.1 cells, FluxOR thallium flux fluorescence | inhibition, % at 10 µM | hit rate 4% among 4,900;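 active = thallium signal drop more than 5 SD beyond the mean of the no-compound control wells, seen in both duplicate plates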;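 note: signal is fluorescence rise after thallium addition divided by baseline fluorescence; plate controls were assay buffer only for no effect and full block by chlorpromazine control for full effect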
HEK293 Tl ctr: second counter-screen for KCNK9 modulators: effect in non-induced cells; non-induced KCNK9-HEK293, FluxOR thallium flux; inhibition, % at 10 µM; shares compounds with KCNK9 block; AID 492997; hit rate 40% among 4,900;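 active = thallium signal drop beyond 5 SD of the untreated control mean, on both duplicate plates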;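 note: plate controls were buffer only IC0 wells for no effect and SID17386958 at its maximal inhibitory level for full effect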
KCNK3 inh conf: human KCNK3 channel inhibition, confirmation assay; shares compounds with KCNK3 block; CHO-KCNK3 thallium flux, FluxOR fluorescence; 0% buffer, 100% carvedilol maximal block; ratio percent of control, % at 10 µM; hit rate 99% among 2,400; AID 651638;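 active = ratio percent of control, averaged over triplicates, above buffer control mean plus 5 SD, cut at about 64% in these data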;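 note: ratio is the fluorescence rise from min to max over baseline after thallium stimulus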
KCNK3 noninduced: activity in cells without induced KCNK3 expression; shares compounds with KCNK3 block; non-induced KCNK3 parental cells, FluxOR thallium flux; active compounds read low; thallium flux ratio (lower = more inhibition) at 10 µM; hit rate 40% among 2,400; AID 651747;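 active = thallium flux ratio, averaged over three wells, more than 5 SD below the buffer control mean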;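 note: host cells are CHO cells without KCNK3 induction; ratio is peak minus trough fluorescence over baseline then normalized to buffer controls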
Active calls of the source: *; i = inactive; . = not tested or not shown. Hits are enriched below; roughly 3.7% of the tested compounds scored in any of these assays.

SMILES	KCNQ1 pot	KCNQ1 inh	KCNK9 block	Kir21 block	hERG rescue	KCNK3 block	KCNK9 block conf	Kir21 sel	HEK293 Tl ctr	KCNK3 inh conf	KCNK3 noninduced
COc1ccccc1N(CC(=O)NCCSCc1cccc(C)c1)S(=O)(=O)c1ccccc1	i	9*	-16*	0.02	-18	-13*	48%*	i	28%*	105*	i
O=c1/c(=C\c2ccc(O)cc2)sc2n1C(c1ccccc1)C(c1ccccc1)=NN=2 (stereo not drawn)	i	i	-13*	-0.44	-20	i	56%*	i	52%*	132*	0.15*
Cc1ccc2nc3sc(C(=O)N4CCCc5ccccc54)c(N)c3cc2c1	i	i	-11*	-1.2	-20	-9.1*	53%*	i	52%*	135*	0.083*
O=C(COC(=O)C1=COCCO1)Nc1cc(C(F)(F)F)ccc1Cl	.	.	.	.	.	i	.	.	.	.	.
CCOC(=O)CSc1c(-c2ccc(Cl)cc2)[nH]c2ccccc12	i	i	i	-0.53	-7	i	.	.	.	.	.
COc1ccccc1NC(=O)c1ccc(NC(=O)CN(C)Cc2ccccc2F)cc1	i	i	-9.1*	1	-21	-11*	36%*	i	i	97*	i
CCOC(=O)C1=C(C)N=C2c3ccccc3C(=O)C2C1c1ccccc1 (stereo not drawn)	i	i	i	-0.04	-6	-8.9*	.	.	.	102*	i
Cc1ccc(/C=C/C(=O)Nc2ccc([N+](=O)[O-])cc2)o1	i	i	i	0.97	-12	i	.	.	.	.	.
COc1ccc(/C=N/NC(=O)c2cccc(NC(=O)c3ccccc3Cl)c2)c(OC)c1	i	i	-12*	-1	-8	-10*	49%*	i	i	106*	i
CCOC(=O)c1ccc(NC(=O)c2cccc3c2C(=O)N(CC2CCCO2)C3)cc1 (stereo not drawn)	i	i	-8.6*	-1.4	-20	-9.3*	64%*	i	i	131*	0.13*
COc1cccc(OC)c1NC(=O)Cn1nc(C)c2ccccc2c1=O	i	i	i	1.4	1	i	.	.	.	.	.
CC(OC(=O)CCN=C1NS(=O)(=O)c2ccccc21)C(=O)NCc1ccccc1 (stereo not drawn)	i	i	i	-0.65	-7	i	.	.	.	.	.
CC(C)c1ccccc1NC(=O)COC(=O)c1c2c(nc3ccccc13)CCN(Cc1ccccc1)C2	i	i	-12*	-1.4	-34	-9.7*	66%*	i	i	132*	0.14*
COc1ccc(-c2csc3nc(-c4cccnc4)nc(Cl)c23)cc1OC	i	i	i	0.08	-15	-8.7*	.	.	.	101*	0.15*
O=C(NCc1ccccc1)C1(c2ccccc2)CCN(S(=O)(=O)c2ccccc2)CC1	i	i	i	0.59	-3	i	i	i	i	.	.
O=C(O)CN1C(=O)/C(=C\c2cccc(OCc3ccc(Cl)cc3)c2)SC1=S	i	i	i	-1.1	-11	i	i	i	i	.	.
Cc1ccc(C(=O)N(CCc2ccccc2)Cc2ccccc2)cc1S(=O)(=O)N1CCCCC1	i	i	-13*	-0.62	-13	-9.1*	76%*	i	30%*	103*	i
CCOc1ccccc1CNC(=O)CCCc1cn(C)c2ccccc12	i	i	i	-2.8	-5	i	i	i	i	.	.
CCOc1cc(-c2nc(-c3ccccc3)c(-c3cc([N+](=O)[O-])ccc3C)[nH]2)ccc1O	i	7*	-12*	1.4	-16	-9.6*	56%*	i	i	124*	0.12*
Cc1ccc(C(=O)NCCc2ccccc2)cc1S(=O)(=O)N1CCOCC1	.	.	.	.	.	i	.	.	.	.	.
O=C(N/N=C/c1ccccc1)c1sccc1OCc1ccc(F)cc1	i	i	-15*	0.33	-10	-9.5*	65%*	i	41%*	109*	i
O=C(Nc1ccccc1N1CCN(C(=O)c2ccccc2)CC1)c1ccc(Cl)cc1	i	i	-13*	-0.77	-22	-15*	37%*	i	i	113*	i
Cc1sc2ncnc(N3CCN(S(=O)(=O)c4ccc(F)cc4)CC3)c2c1C	i	i	i	-0.92	-11	-11*	.	.	.	124*	0.16*
COc1ccc(C(C(=O)NC2CCCC2)N(Cc2ccccc2)C(=O)c2nsc(Cl)c2Cl)cc1 (stereo not drawn)	i	i	i	-1.2	-7	i	.	.	.	.	.
COc1cccc(NC(=S)N(CCc2c(C)[nH]c3ccc(C)cc23)Cc2cccs2)c1	i	i	-14*	-1.1	-3	-11*	42%*	i	43%*	90*	0.14*
SMILES	KCNQ1 pot	KCNQ1 inh	KCNK9 block	Kir21 block	hERG rescue	KCNK3 block	KCNK9 block conf	Kir21 sel	HEK293 Tl ctr	KCNK3 inh conf	KCNK3 noninduced
CC(C)(C)NC(=O)Cn1nc(C(F)(F)F)c2c1CCCC2	i	i	i	1.2	-5	i	i	i	i	.	.
CCc1cc2c(N3CCN(c4ccccc4)CC3)ncnc2s1	i	i	i	1	-16	-13*	i	i	23%*	135*	0.15*
NC(=S)NN=C1c2cc(OCCN3CCOCC3)ccc2-c2ccc(OCCN3CCOCC3)cc21	i	i	i	-0.85	-12	i	.	.	.	.	.
Brc1ccc(CSc2nccn2-c2ccccc2)cc1	i	i	i	-1.4	-8	i	i	i	i	.	.
COc1ccc(-n2nc(C(=O)NCC(=O)Nc3cc(OC)ccc3OC)c3ccccc3c2=O)cc1	i	i	-14*	0.17	-4	-11*	i	i	i	89*	i
COc1ccccc1CN1C[C@@H]2C[C@@H](c3ccccc3C)N3CCC[C@@]23C1=O	i	i	i	0.73	-8	i	i	i	i	.	.
O=C(Nc1ccccc1)C1=C(O)CC(c2ccco2)CC1=Nc1ccccc1 (stereo not drawn)	i	i	-12*	0.05	-7	i	27%*	i	36%*	115*	0.16*
